pPAFAH inh = inhibitors of human plasma PAF acetylhydrolase (pPAFAH). Q13093. recombinant pPAFAH, FP-rhodamine probe fluorescence polarization. inhibition, % at 3.39 µM. actives 1.5% (n = 330,000);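 active = inhibition above the mean inhibition across the screen plus 3 SD, cut at about 25% in these data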;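 also: inhibitors block binding of the rhodamine activity-based probe so polarization drops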
Target sequence (Q13093 whole entry, looked up): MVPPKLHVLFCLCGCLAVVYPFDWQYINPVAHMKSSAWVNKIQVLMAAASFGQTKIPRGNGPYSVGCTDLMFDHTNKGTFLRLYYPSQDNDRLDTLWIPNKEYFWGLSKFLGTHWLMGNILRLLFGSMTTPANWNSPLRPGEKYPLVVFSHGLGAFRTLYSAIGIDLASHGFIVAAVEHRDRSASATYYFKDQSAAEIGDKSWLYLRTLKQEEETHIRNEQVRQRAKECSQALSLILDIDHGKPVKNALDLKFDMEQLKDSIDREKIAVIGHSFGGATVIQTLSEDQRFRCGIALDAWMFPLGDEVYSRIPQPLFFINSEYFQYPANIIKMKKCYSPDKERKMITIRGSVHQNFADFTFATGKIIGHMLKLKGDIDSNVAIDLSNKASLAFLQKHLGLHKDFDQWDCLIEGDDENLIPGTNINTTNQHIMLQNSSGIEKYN
Apaf-1 inh = inhibitors of human Apaf-1 apoptosome. O14727. reconstituted apoptosome caspase-3 activity, DEVD-Rh110 fluorescence. inhibition, % at 20 µM. actives 0.71% (n = 330,000); active = inhibition of at least 40% at 20 µM
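Assay system – apoptosome proteins · Medium – Hepes buffer, pH 7.5 · Also added – cytochrome c with DEVD-Rh110 · Timing – 30 min compound preincubation, 50 min activation, room temperature · Detection – Rh110 fluorescence, excitation 480 nm, emission 540 nm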
PAFAH2 inh = inhibitors of human PAFAH2; inhibition, % at 3.39 µM; Q99487; AID 492956; actives 0.99% (n = 340,000); recombinant PAFAH2, FP-rhodamine activity probe, fluorescence polarization;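 active = inhibition above the mean over all tested compounds plus 3 SD, cut at about 30% in these data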;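 also: inhibitors block probe labeling of enzyme so polarization drops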
PAFAH1B3 inh = inhibitors of human PAFAH1B3 | recombinant PAFAH1B3, FP-rhodamine probe, fluorescence polarization | actives 0.28% (n = 340,000) | Q15102 | AID 492972 | inhibition, % at 3.39 µM;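 active = inhibition above the screen-wide average of all tested compounds plus 3 SD, cut at about 25% in these data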
Target sequence (Q15102 whole entry, looked up): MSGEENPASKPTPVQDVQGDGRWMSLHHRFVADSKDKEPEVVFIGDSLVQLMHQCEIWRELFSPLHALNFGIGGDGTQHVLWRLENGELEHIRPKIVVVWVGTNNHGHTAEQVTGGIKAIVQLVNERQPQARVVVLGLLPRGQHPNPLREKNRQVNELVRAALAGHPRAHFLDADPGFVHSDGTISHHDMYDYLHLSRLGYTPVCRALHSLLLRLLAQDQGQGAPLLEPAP
PAFAH1B2 FP inh = inhibitors of human PAFAH1B2; P68402; recombinant PAFAH1B2, FP-rhodamine activity probe, fluorescence polarization; inhibition, % at 3.39 µM; actives 1.2% (n = 340,000); AID 492953;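 active = inhibition above the mean of all tested compounds plus 3 SD, cut at about 24% in these data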
Each line names hits and unclear results; the compound was inactive in the other large screens. Hits are enriched below; roughly 3.1% of the tested compounds scored in any of these assays.

COC(=O)c1c(NC(=O)C2C3CCC(O3)C2C(=O)O)sc2c1CCCCCC2 (configuration not stated)	PAFAH1B2 FP inh 50
Cc1cccc(C(=O)O/N=C(\c2ccccc2)c2cccnc2)c1	pPAFAH inh 30, PAFAH2 inh 72
COc1cc(N)c(C(=O)c2nccc3cc(OC)c(OC)cc23)cc1OC	none
Cc1ccc(S(=O)(=O)N2CCOCC2)cc1NC(=O)CSCc1c(C)noc1C	none
CCOc1ccc(C(=O)C(C)OC(=O)Cn2c(C)csc2=O)cc1 (configuration not stated)	none
Cc1ccc(C)c(S(=O)(=O)N2CCN(C(=O)/C=C/c3ccco3)CC2)c1	pPAFAH inh 30
C[C@H](OC(=O)NCc1ccc(C(F)(F)F)cc1)[C@@H]1O[C@@]2(C)CCC[C@@H]1O2	PAFAH1B2 FP inh 25
Cc1cc(C)c(NC(=O)CCc2c(C)noc2C)c(C)c1	none
COc1ccc(/C(N)=N/OC(=O)CSc2ccccc2)cc1	PAFAH1B2 FP inh 29
COc1ccc(CNC(=O)CSc2nc(SC)ns2)cc1	none
Cc1cc(C(=O)COC(=O)C2=NN(c3ccccc3)C(=O)CC2)c(C)n1CC(F)(F)F	none
O=C(NN=C1C2CC3CC(C2)CC1C3)c1ccncc1	none
Cc1cc(NC(=O)CSc2nc(C)c(C)c(=O)[nH]2)no1	none
COc1cc(/C=N/NC(=O)c2sc3nc(C)cc(C)c3c2N)ccc1O	pPAFAH inh 31.1 (no result: PAFAH2 inh, PAFAH1B3 inh, PAFAH1B2 FP inh)
CCn1ncc(Br)c1C(=O)Nc1ccccc1C(F)(F)F	none
CCCCN(C)S(=O)(=O)c1cc2c(cc1Br)CCN2C(=O)C1CC1	none (no result: pPAFAH inh, Apaf-1 inh)
Cc1ccc(S(=O)(=O)NCC2(c3ccccc3)CCOCC2)cc1	PAFAH1B2 FP inh 26.4
CC(C)(C)[C@@H]1C=C(C(=O)O)[C@H](c2ccc(Cl)cc2)N1S(=O)(=O)c1ccccc1	PAFAH1B2 FP inh 27
CC(C)c1ccc(/C=N/n2c(COc3ccccc3)n[nH]c2=S)cc1	PAFAH2 inh 35, PAFAH1B2 FP inh 29
O=C(CCc1nc2ccccc2c(=O)[nH]1)N1CCN(S(=O)(=O)c2cccc(F)c2)CC1	none
O=C(Cc1ccc(S(=O)(=O)N2CCOCC2)s1)Nc1nc2c(s1)CCCC2	pPAFAH inh 32.5
O=S1(=O)CCOC[C@H](CC2CCCCC2)N1Cc1cccc(F)c1	PAFAH1B2 FP inh 24
O=C(COC(=O)/C=C/c1ccc(F)cc1)NC1CCS(=O)(=O)C1 (configuration not stated)	none (no result: pPAFAH inh)
CC(=O)Nc1ccc(C(=O)N2CCN(S(=O)(=O)c3ccc4c(c3)OCCCO4)CC2)cc1	none
O=C1OCc2ccc([N+](=O)[O-])cc21	none (no result: pPAFAH inh, Apaf-1 inh)
CC(Sc1ccc(Cl)cc1)C(=O)NNC(=O)c1ccccc1O (configuration not stated)	PAFAH1B2 FP inh 28
O=C(Nc1sc(-c2ccccc2)cc1C(=O)O)c1ccccc1	PAFAH1B2 FP inh 32.1
CC(=O)CCc1ccc(OCC(O)CNC2CCCc3ccccc32)cc1 (configuration not stated)	Apaf-1 inh 65.0
O=C1C(NS(=O)(=O)c2cccs2)=C(N2CCOCC2)C(=O)c2ccccc21	none
O=C(CCCN1C(=O)/C(=C\c2ccccc2)SC1=S)Nc1ccc(O)cc1C(=O)O	PAFAH1B2 FP inh 64
N/C(=N\OC(=O)CCCc1ccccc1)c1cccc([N+](=O)[O-])c1	PAFAH1B2 FP inh 26
CCN(CC(=O)Nc1ccccc1C(F)(F)F)C(=O)c1ccc(-n2nc(C)c(CCC(=O)OC)c2C)cc1	none (no result: pPAFAH inh, Apaf-1 inh)
COc1ccc(NC(=O)COC(=O)C2=COCCO2)cc1OC	none
NS(=O)(=O)c1ccc(CNC(=O)c2scc3c2CCCC3)cc1	none
COc1ccccc1CNC(=O)COC(=O)Cc1ccc(Cl)cc1	pPAFAH inh 27
O=C(NNc1c2ccccc2nc2ccccc12)c1cccc(O)c1	pPAFAH inh 26
COc1ccc(C(=O)OCC(=O)Nc2ccc(N3CCOCC3)cc2)cc1	none
CCOc1ccccc1OCCCC(=O)N1CCN(S(=O)(=O)c2ccc(C)cc2)CC1	PAFAH1B2 FP inh 29
CCC1CCC/C1=N\NC(=O)c1cc(C)[nH]n1 (configuration not stated)	pPAFAH inh 34
CC1(C)CC(NC(=O)c2cccc(S(=O)(=O)Nc3cccc(Cl)c3)c2)CC(C)(C)N1	pPAFAH inh 27
O=C(COC(=O)Cc1ccc(Br)cc1)NC1CCCCC1	pPAFAH inh 30
COCCN(C(=O)COC(=O)Cc1coc2cc3c(cc12)CCC3)c1c(N)n(Cc2ccccc2)c(=O)[nH]c1=O	none
CSCCC(NC(=O)c1ccccc1Cl)C(=O)N(C)CC(=O)Nc1ccc(N2CCOCC2)cc1 (configuration not stated)	pPAFAH inh 28.6
CCN(CC(=O)NC(=O)NC1CCCC1)Cc1ccccc1	none
COC(=O)c1sccc1NC(=O)CSc1ccc(Cl)cc1	PAFAH1B2 FP inh 29.2
CCc1nnc(NC(=O)CCC(=O)N2CCN(Cc3ccc(F)cc3)CC2)s1	none
CSc1ncccc1C(=O)N1CCCC(N2CCN(c3ccccc3F)CC2)C1 (configuration not stated)	none
Cc1cc(C)cc(C(=O)NC(CC(N)=O)c2ccc(NC3CCCC3)c([N+](=O)[O-])c2)c1 (configuration not stated)	none
CCc1ccc(/C=C2/SC(=S)N(CCCC(=O)Nc3ccccc3C(=O)O)C2=O)cc1	PAFAH2 inh 44, PAFAH1B2 FP inh 61
CC(C)Cc1csc(NC(=O)c2ccc(Cl)cc2)c1C(=O)O	PAFAH2 inh 42
O=C(Nc1ccccc1Cl)c1ccc(=O)[nH]n1	none
CC(=NNC(=S)N1CC2CCC(CC2)C1)c1ccncn1	none (no result: pPAFAH inh, Apaf-1 inh)

Bioassay records (PubChem BioAssay)
